Screens deposited in PubChem BioAssay by Johns Hopkins Ion Channel Center.
Compounds with a hit are over-represented: about 3.5% of the library has one in this group of screens.
MrgX1 antag: antagonists of human MrgX1 receptor; Q96LB2; MRGX1-HEK293 calcium flux, Fluo-4, BAM8-22 antagonism; stronger effect = lower value; 310,000 compounds, 1.3% hits; B-score at 10 µM;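 active = calcium-response B-score plate-corrected more than 3 library SD below zero, starting fluorescence within 5 deviations, no agonist response on first addition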;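 note: peak minus trough fluorescence over baseline after final BAM8-22 challenge near maximal dose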
Target sequence (Q96LB2 whole entry, looked up): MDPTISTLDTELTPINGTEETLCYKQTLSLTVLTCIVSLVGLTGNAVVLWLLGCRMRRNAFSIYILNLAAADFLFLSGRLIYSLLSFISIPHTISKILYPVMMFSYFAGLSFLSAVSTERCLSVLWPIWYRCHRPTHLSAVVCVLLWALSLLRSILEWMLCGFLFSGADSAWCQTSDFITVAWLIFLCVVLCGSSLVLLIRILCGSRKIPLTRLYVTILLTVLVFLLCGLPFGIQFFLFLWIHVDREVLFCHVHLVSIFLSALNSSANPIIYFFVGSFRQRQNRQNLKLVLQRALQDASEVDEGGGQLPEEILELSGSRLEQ
MrgX1 agonist: agonists of human MrgX1 receptor; MrgX1-HEK293 cells, Fluo-4 calcium fluorescence, agonist mode; stronger effect = higher value; 310,000 compounds, 0.44% hits; AID 588627; Q96LB2; B-score at 10 µM;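 active = calcium response B-score plate-corrected fluorescence ratio at least 3 library SD, with starting fluorescence B-score inside 5 SD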
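times = overnight plating, then 30 min 37 °C plus 30 min room-temperature dye loading | assay system = stable human MrgX1 HEK293 cell line | input = fifteen thousand cells per well | signal = kinetic calcium dye fluorescence, Fluo-4 NW | dosing = compound delivered in addition one of three | read-out = B-scored fluorescence response ratio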
RGS4 block: inhibitors of human RGS4; P49798; HEK293 M3R/RGS4 inducible, Fluo-4 calcium flux; stronger effect = higher value; triggered by carbachol at its EC20; B-score at 10 µM; 310,000 compounds, 0.45% hits; AID 463165;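 active = B-score, a plate-corrected calcium signal, over three deviations above library mean, with baseline fluorescence within five deviations of library mean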;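 note: RGS4 expression induced by doxycycline in cells with stable M3 receptor; B-score is computed from the integrated fluorescence ratio over baseline after carbachol; higher B-score means a larger calcium signal and so more RGS4 inhibition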
MrgX1 PAM: allosterically activates human MrgX1 receptor signaling | MrgX1-HEK293, Fluo-4 calcium flux, FDSS; stronger effect = higher value | B-score at 10 µM | 310,000 compounds, 0.63% hits;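 active = plate-corrected calcium response at least 3 library SD above typical, normal starting fluorescence, not activating the receptor alone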;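 note: compound read alongside a low EC10 to EC30 dose of BAM8-22 agonist; peak minus trough fluorescence over baseline measured at the second addition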
RGS4 act: potentiators or activators of RGS4 | HEK293 M3R/inducible RGS4, carbachol calcium flux Fluo4; stronger effect = lower value | B-score at 10 µM | 310,000 compounds, 0.92% hits | AID 463111;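 active = B-score of the integrated calcium signal more than 4 SD below the library mean, with starting fluorescence not abnormally high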;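 note: negative B-score means reduced calcium response which marks RGS4 activation or potentiation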
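Test system: HEK293 cells with stable M3R and inducible RGS4; also added: carbachol at ECmax as muscarinic agonist stimulus; schedule: dye loading 30 min 37 °C, buffer rest 30 min RT; technique: kinetic calcium fluorescence imaging with Fluo4-AM dye, 2 µM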
RGS4 act valid: confirmation of RGS4 activators | inhibition, % at 10 µM | 1,100 compounds, 89% hits | AID 602282 | HEK293 M3R/RGS4 inducible, carbachol calcium flux Fluo4 | shares compounds with RGS4 act;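 active = inhibition above 3 SD of the buffer control wells, cut at about 41% in these data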;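 note: signal is the integrated peak-minus-minimum Fluo4 fluorescence over baseline ratio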
M3R Ca counter: RGS4 activator counter-screen hit in non-induced cells | shares compounds with RGS4 act | HEK293 M3R non-induced RGS4, Fluo4 calcium flux; after carbachol challenge at its EC90 | inhibition, % at 10 µM | AID 602283 | 1,100 compounds, 82% hits;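 active = inhibition exceeding 3 SD of buffer-only control wells, cut at about 26% in these data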;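 note: percent drop in integrated peak-minus-baseline over baseline Fluo4 ratio after carbachol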
* hit, by the source's call; i = inactive; . = no result shown.

SMILES	MrgX1 antag	MrgX1 agonist	RGS4 block	MrgX1 PAM	RGS4 act	RGS4 act valid	M3R Ca counter
OCC1(Cc2ccccc2C(F)(F)F)CCN(Cc2ccc3c(c2)CCO3)CC1	i	i	i	i	-10*	55.0*	83.8*
COc1cc(C2C(C#N)=C(N)Oc3cc(O)ccc32)cc(OC)c1OC (stereo unspecified)	i	i	i	i	i	.	.
Cc1cc(C(=O)O)ccc1-c1ccc(/C=C2\SC(=O)N(CC(=O)Nc3ccc4c(c3)OCO4)C2=O)o1	i	i	i	i	i	.	.
CCOC(=O)N1CCC(N2CCN(C3CCCC3)C(CCO)C2)CC1 (stereo unspecified)	i	i	i	i	-10.2*	89.0*	58.8*
Cc1cc(C)nc(/N=C(\N)N(Cc2ccccc2)Cc2ccccc2)n1	i	i	i	i	-8.47*	92.0*	95.3*
CCN1CCN(Cc2cccc(Oc3ccccc3)c2)CC1	i	i	i	i	-8.01*	61.5*	83.8*
N#Cc1ccccc1NC(=O)c1ccc2c(Cl)c3c(nc2c1)CCCC3	i	i	i	i	-8.09*	72.5*	47.3*
CS(=O)(=O)N(CC(=O)N1CCN(c2cccc(Cl)c2)CC1)C1CCCCC1	i	i	i	i	i	.	.
Cc1ccc2c(c1)NC(=O)C(CC(=O)Nc1ccc(CN3CCC(C)CC3)cc1)O2 (stereo unspecified)	i	i	i	i	-7.69*	92.0*	94.8*
COc1ccc(-c2nc3cnccn3c2NCc2ccccc2)cc1SC1CCCCC1	i	i	i	i	-10.9*	92.5*	85.8*
Cc1ccc(NS(=O)(=O)c2ccc(-c3coc(C)n3)cc2)c(Br)c1	i	i	i	i	i	.	.
CC(C)(C)c1[nH]nc2c1C(Cc1ccccc1)C(C#N)=C(N)O2 (stereo unspecified)	-5.1*	i	i	i	-9.3*	92.0*	83.8*
CCN1CCN(Cc2cccc(Oc3ccc(Cl)cc3)c2)CC1	i	i	i	i	-9.42*	92.5*	61.3*
CCOc1ccc(S(=O)(=O)NCc2cccnc2)c2ccccc12	i	i	i	i	i	.	.
O=C(c1ccc2c(Cl)c3c(nc2c1)CCCC3)N1CCN(c2ccc(F)cc2)CC1	i	i	i	i	-9.23*	91.5*	86.3*
CCN(CC)CCNC(=O)c1ccc(NC(=O)c2cccc(S(=O)(=O)Nc3ccc(C)cc3)c2)cc1	i	i	i	i	-11.8*	92.0*	68.8*
Cc1ccsc1CNC1C2CC3CC(C2)CC1C3 (stereo unspecified)	i	i	i	i	i	.	.
Cc1cccc(NS(=O)(=O)c2ccc(C3CCCCC3)cc2)c1	i	i	i	i	-8.84*	94.5*	91.8*
CN(C)CCCNC(=O)N1c2ccccc2Sc2ccccc21	i	i	i	i	-11.3*	92.0*	90.8*
O=C(c1ccc2c(c1)OCO2)C1CCCN(Cc2ccccc2OC(F)F)C1 (stereo unspecified)	i	i	i	i	-7.7*	72.5*	29.8*
COc1ccc(N(CC(=O)NCCSCc2ccc(C)cc2)S(=O)(=O)c2ccccc2)cc1	i	i	i	i	i	.	.
O=C(Nc1ccc(Cl)cc1)OCc1cc(-c2ccccc2Cl)on1	i	i	i	i	i	.	.
Cc1cc(Cl)ccc1OCCCC(=O)Nc1ccc(S(=O)(=O)Nc2ncccn2)cc1	i	i	i	i	i	.	.
